Test results reported in ChEMBL document CHEMBL3244156, “Analgesic and tranquilizing activity of 5,8-disubstituted 1-tetralone Mannich bases” (1977).

How the values were obtained:
[1] = test system: Rattus norvegicus; assay: Analgesic activity in rat assessed as median foot shock required to elicit flinch-jump at 32 mg/kg, ip after 2 hrs; format: functional; settings: route intraperitoneal
Outline: (§1)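 Series given just before and 0.5 and 2 h after ip dosing. Flinch, squeak and jump were scored. Value is the median shock (mA) that elicits a jump. At least five rats per dose.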

[2] = test system: Rattus norvegicus; assay: Analgesic activity in rat assessed as median foot shock required to elicit flinch-jump at 10 mg/kg, ip after 2 hrs; format: functional; settings: route intraperitoneal; outline: as §1
[3] = test system: Mus musculus; assay: Analgesic activity in mouse at 100 mg/kg, ip after 2 hrs by hot plate assay; format: functional; settings: route intraperitoneal
Outline: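 Mice dropped into a glass cylinder on an aluminum plate held at 57 °C. Timed from foot contact to first hind-foot flick, with a 10-s limit. Observed 0.5 and 2 h after treatment. Value is % of mice failing to react within the limit. At least ten mice per dose.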

[4] = test system: Mus musculus; assay: Analgesic activity in mouse assessed as tail-flick latency period at 100 mg/kg, ip after 2 hrs by tail flick test; format: functional; settings: route intraperitoneal
[5] = test system: Rattus norvegicus; assay: Neuroleptic activity in ip dosed rat assessed as drug required for blocking discriminated jump-out avoidance behavior in after 1 hr; format: functional
Outline: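 Rats trained in discriminated jump-out avoidance and tested 1 h after dosing. Value is an estimated ED50 for blocking avoidance.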

[6] = test system: Mus musculus; assay: Neuroleptic activity in ip dosed mouse assessed as inhibition of amphetamine-induced mortality; format: functional
Outline: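 Aggregated mice in groups of ten given amphetamine. Value is an ED50 estimate for blocking lethality, bracketed between a dose where <5/10 died and a dose where >5/10 died.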

[7] = test system: Canis familiaris; assay: Analgesic activity in dog assessed as rippling of skin at 10 mg/kg, po after 2 hrs by radiant heat assay; format: functional, Canis lupus familiaris
Outline: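 Dogs held in a harness with a shaved mid-back patch placed under a concealed radiant heat source. Endpoint is the latency from heat onset to skin "rippling". Baseline latency measured in each dog, then retested at 0.5 and 2 h after dosing. Result expressed as % of control.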

SMILES	Activity [1]	Activity [2]	Activity [3]	Activity [4]	ED50 [5]	ED50 [6]	Activity [7]
COc1ccc(Cl)c2c1CCC(CN1CCC(c3ccccc3)CC1)C2=O.Cl (stereo not drawn)	>2.2 mA	2.2 mA	20%	10%	–	–	–
CCOc1ccc(Cl)c2c1CCC(CN1CCOCC1)C2=O.Cl (stereo not drawn)	2.2 mA	–	10%	20%	–	–	–
COc1ccc(OC)c2c1CCC(CN(C)C)C2=O.Cl (stereo not drawn)	0.6 mA	–	10%	0%	–	–	–
COc1ccc(Cl)c2c1C(C)CC(CN1CCCCC1)C2=O.Cl (stereo not drawn)	1.2 mA	–	–	–	–	–	–
COc1ccc(Cl)c2c1CCC(C(C)N1CCOCC1)C2=O.Cl (stereo not drawn)	0.6 mA	–	0%	0%	–	–	–
COc1ccc(Cl)c2c1CCC(CN1CCOCC1)C2=O.O=C(O)/C=C\C(=O)O (stereo not drawn)	2.2 mA	–	0%	20%	0.32 mg/kg	32 mg/kg	140%
CCOC1(c2ccccc2)CCN(CC2CCc3c(OC)ccc(Cl)c3C2=O)CC1.Cl (stereo not drawn)	1.2 mA	–	0%	0%	–	–	–
COc1ccc(Cl)c2c1CCC(CNC1CCCCC1)C2=O.Cl (stereo not drawn)	>2.2 mA	1.2 mA	–	0%	–	–	–
COc1cccc2c1CCC(CN1CCCCC1)C2=O.Cl (stereo not drawn)	0.8 mA	–	–	–	–	–	–
COc1ccc(F)c2c1CCC(CN1CCCC1)C2=O.Cl (stereo not drawn)	1.2 mA	–	50%	0%	–	–	–
COc1ccc(C)c2c1CCC(CN1CCOCC1)C2=O.Cl (stereo not drawn)	0.6 mA	–	10%	0%	–	–	–
COc1ccc(Cl)c2c1CC(CN1CCOCC1)C2=O.Cl (stereo not drawn)	0.6 mA	–	0%	0%	–	–	–
COc1ccc(Cl)c2c1CC(CN1CCCCC1)C2=O.Cl (stereo not drawn)	0.6 mA	–	0%	0%	–	–	–
COc1ccc(Cl)c2c1CCC(CN(C)C)C2=O.Cl (stereo not drawn)	2.2 mA	–	0%	10%	> 178 mg/kg	32 mg/kg	130%
COc1ccc(OC)c2c1CCC(CN1CCCC1)C2=O.Cl (stereo not drawn)	1.2 mA	–	0%	0%	–	–	–
CN1CCN(CC/C=C2/c3ccccc3Sc3ccc(S(=O)(=O)N(C)C)cc32)CC1 [THIOTHIXENE]	–	–	–	–	3.2 mg/kg	0.32 mg/kg	–
Cl.O=C1c2ccccc2CCC1CN1CCCC1 (stereo not drawn)	1.2 mA	–	0%	10%	> 10 mg/kg	32 mg/kg	100%
COc1ccc(Cl)c2c1CCC(CN1CCC(O)(c3ccccc3)CC1)C2=O.Cl (stereo not drawn)	>2.2 mA	1.2 mA	60%	0%	–	–	–
COc1cccc2c1CCC(CN(C)C)C2=O.Cl (stereo not drawn)	1.2 mA	–	0%	0%	–	–	–
CN(C)CCCN1c2ccccc2Sc2ccc(Cl)cc21 [CHLORPROMAZINE]	–	–	–	–	3.2 mg/kg	1 mg/kg	–
CNCC1CCc2c(OC)ccc(Cl)c2C1=O.Cl (stereo not drawn)	>2.2 mA	1.2 mA	10%	0%	–	–	–
CN(C)CC1CCc2ccccc2C1=O.Cl (stereo not drawn)	1.2 mA	–	10%	0%	> 10 mg/kg	32 mg/kg	70%
COc1ccc(Cl)c2c1CCC(C)(CN1CCCCC1)C2=O.Cl (stereo not drawn)	0.6 mA	–	–	–	–	–	–
COc1ccc(Cl)c2c1CCC(C(c1ccccc1)N1CCCCC1)C2=O.Cl (stereo not drawn)	0.6 mA	–	30%	0%	–	–	–

SMILES	Activity [1]	Activity [2]	Activity [3]	Activity [4]	ED50 [5]	ED50 [6]	Activity [7]
COc1cccc2c1CCC(CN1CCOCC1)C2=O.Cl (stereo not drawn)	0.6 mA	–	–	–	–	–	–
CCc1c(C)[nH]c2c1C(=O)C(CN1CCOCC1)CC2 (stereo not drawn) [MOLINDONE]	–	–	–	–	3.2 mg/kg	3.2 mg/kg	–
COc1ccc(F)c2c1CCC(CN(C)C)C2=O.Cl (stereo not drawn)	0.6 mA	–	50%	0%	–	–	–
CCOC(=O)N1CCN(CC2CCc3c(OC)ccc(Cl)c3C2=O)CC1.O=C(O)/C=C\C(=O)O (stereo not drawn)	0.6 mA	–	0%	0%	–	–	–
Cl.O=C1c2ccccc2CCC1CN1CCCCC1 (stereo not drawn)	0.8 mA	–	0%	0%	> 32 mg/kg	> 100 mg/kg	–
COc1ccc(Cl)c2c1CCC(CN1CCCCC1)C2=O.Cl (stereo not drawn)	>2.2 mA	2.2 mA	0%	0%	32 mg/kg	10 mg/kg	110%
COc1ccc(Cl)c2c1CC(CN(C)C)C2=O.Cl (stereo not drawn)	0.6 mA	–	20%	30%	–	–	–
COc1ccc(Cl)c2c1CCC(C(C)N1CCCCC1)C2=O.Cl (stereo not drawn)	0.6 mA	–	20%	0%	–	–	–
CCOc1ccc(Cl)c2c1CCC(CN1CCCCC1)C2=O.Cl (stereo not drawn)	0.6 mA	–	33%	33%	–	–	–
CCOc1ccc(Cl)c2c1CCC(CN(C)C)C2=O.Cl (stereo not drawn)	0.6 mA	–	0%	0%	–	–	–
COc1ccc(OC)c2c1CCC(CN1CCOCC1)C2=O.Cl (stereo not drawn)	0.6 mA	–	10%	0%	–	–	–
COc1ccc(F)c2c1CCC(CN1CCOCC1)C2=O.Cl (stereo not drawn)	1.2 mA	–	30%	10%	–	–	–
COc1cccc2c1CCC(CN1CCCC1)C2=O.Cl (stereo not drawn)	0.8 mA	–	0%	0%	–	–	–
COc1ccc(Cl)c2c1CCC(CN1CCCCCC1)C2=O.Cl (stereo not drawn)	1.2 mA	–	0%	0%	–	–	–
COc1ccc(OC)c2c1CCC(CN1CCCCC1)C2=O.Cl (stereo not drawn)	2.2 mA	–	0%	22%	–	–	–
COc1ccc(Cl)c2c1CCC(C)(CN1CCOCC1)C2=O.Cl (stereo not drawn)	0.6 mA	–	–	–	–	–	–
COc1ccc(Cl)c2c1CC(CN1CCCC1)C2=O.Cl (stereo not drawn)	0.6 mA	–	0%	0%	–	–	–
CCN(CC)CC1CCc2c(OC)ccc(Cl)c2C1=O.O=C(O)/C=C\C(=O)O (stereo not drawn)	0.6 mA	–	20%	0%	–	–	–
CCOc1ccc(Cl)c2c1CCC(CN1CCCC1)C2=O.Cl (stereo not drawn)	0.6 mA	–	30%	60%	–	–	–
COc1ccc(Cl)c2c1C(C)CC(CN1CCOCC1)C2=O.Cl (stereo not drawn)	0.8 mA	–	30%	40%	–	–	–
COc1ccc(C)c2c1CCC(CN1CCCC1)C2=O.Cl (stereo not drawn)	2.2 mA	–	12.5%	50%	–	–	–
COc1ccc(C)c2c1CCC(CN(C)C)C2=O.Cl (stereo not drawn)	0.6 mA	–	–	–	–	–	–
Cl.O=C1c2ccccc2CCC1CN1CCOCC1 (stereo not drawn)	0.6 mA	–	10%	20%	> 10 mg/kg	32 mg/kg	90%
COc1ccc(Cl)c2c1CCC(C(c1ccccc1)N1CCOCC1)C2=O.Cl (stereo not drawn)	0.6 mA	–	0%	0%	–	–	–
